Shown are actives, neighbours in structure and some others; about 1.8% of the full set was active somewhere.
STAT1 blocker – STAT1 signaling inhibitors, primary screen, cell-based, HTS, luciferase reporter. NIH 3T3 STAT1-luciferase reporter, IFN-gamma, luminescence. AID 920, 2007. actives 0.35% (n = 200,000). inhibition, % at 5.5 µM;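 active means inhibition above a set limit, the mean inhibition across all tested compounds plus 3 SD, cut at about 34% in these data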;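 further: 0% = IFN-gamma with DMSO and 100% = IFN-gamma with 300 µM nifuroxazide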
STAT3 inh-1 – IL-6 driven STAT3 reporter inhibitors, primary screen, U3A cells, luciferase, luminescence, MLSCN library. IL-6 STAT3-luciferase reporter; host cell line lacks STAT1. inhibition, % at 5.5 µM. actives 0.89% (n = 190,000). AID 862, 2007;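 active means inhibition above the mean inhibition across all screened compounds plus 3 SD, cut at about 44% in these data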;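 further: 0% = DMSO only wells and 100% = 100 µM nifuroxazide control wells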
TRAIL sens C8 – viability loss with TRAIL in NB7+C8 cells, primary screen, TRAIL sensitizer project, cell-based, ATPlite luminescence | inhibition (viability loss, TRAIL sensitization), % at 10 µM | actives 1% (n = 360,000);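 active means compounds causing at least 50% loss of cell viability in the single-dose screen, relative to plate controls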
PPC-1+TRAIL kill – compounds killing PPC-1 cancer cells with TRAIL present, primary screen, TRAIL potentiator project, ATPLite luminescence, uHTS; PPC-1 cells + TRAIL, ATPLite viability luminescence; cell killing (% activity), % at 4 µM or 5 µM; actives 0.41% (n = 220,000);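 active means cell killing above 50% in the first pass at 4 µM, then a duplicate retest at 5 µM averaging 50% or more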;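 further: plate controls were cells with TRAIL plus DMSO for no effect and medium-only wells lacking cells for full effect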
STAT3 activator – IL-6 driven STAT3 reporter potentiators, primary screen, U3A cells, luciferase, luminescence, MLSCN library; activation (% of control), % at 5.6 µM; actives 0.91% (n = 190,000); IL-6 STAT3-luciferase reporter; 100% = signal with IL-6 EC80 alone;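 active means activation above the screen-wide mean of compound activation plus 3 SD, cut at about 130% in these data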;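 further: 0% = background luminescence of wells with medium and substrate only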
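Material: human STAT1-deficient U3A cells with stable STAT3-luciferase reporter / Probe or stimulus: IL-6 stimulus at 33 ng/mL final / Schedule: 1 h compound pre-exposure, 6 h IL-6 stimulation, 37 °C / Technique: luminescence / Read-out basis: percent of IL-6-only median luminescence / Control set: IL-6-only high control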
STAT3 inh-2 – STAT3 reporter inhibitors, retest of hits, confirmation, U3A cells, luciferase, luminescence; shares compounds with STAT3 inh-1; IL-6 STAT3 luciferase reporter; cell line lacks STAT1; inhibition, % at 5.7 µM; actives 45% (n = 1,200);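 active means inhibition above the hit cutoff computed for the primary STAT3 screen, cut at about 44% in these data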;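 further: 0% = IL-6 plus DMSO and 100% = IL-6 plus nifuroxazide control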
NFkB inh 2 – NF-kB reporter inhibitors in human cells, confirmation, counter-screen for STAT3 inhibitor project, cell-based, HEK293T, luciferase, TNF-alpha stimulus; inhibition, % at 5.7 µM; AID 1308, 2008; shares compounds with STAT3 inh-1; TNF-alpha induced; actives 36% (n = 1,200);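 active means inhibition above the mean of solvent-only control wells plus 3 SD, cutoff set per campaign, cut at about 13% in these data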;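 further: 0% = TNF-alpha with DMSO and 100% = TNF-alpha with MG high control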
STAT1 inh 2 – STAT1 reporter inhibitors, IFN-gamma induced, confirmation, counter-screen for STAT3 inhibitor project, cell-based, NIH 3T3, luciferase luminescence | shares compounds with STAT3 inh-1 | NIH 3T3 STAT1-luciferase reporter | inhibition, % at 5.7 µM | actives 27% (n = 1,200);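 active means inhibition above the mean plus 3 SD of solvent-only control wells, limit set per screening run, cut at about 16% in these data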;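 further: 0% = DMSO with IFN-gamma and 100% = nifuroxazide control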
Numbers without * were called inactive; x = no result shown.

SMILES | STAT1 blocker | STAT3 inh-1 | TRAIL sens C8 | PPC-1+TRAIL kill | STAT3 activator | STAT3 inh-2 | NFkB inh 2 | STAT1 inh 2
COc1ccc(-c2csc(NCCc3nc4cc(Cl)c(Cl)cc4n3CCCO)n2)cc1 | x | x | -14 | x | x | x | x | x
CC(C)Oc1ccc(S(=O)(=O)N2CCOCC2)cc1NC(=O)c1cccc(S(=O)(=O)N2CCCC2)c1 | x | x | -1 | x | x | x | x | x
O=C1c2ccccc2C(=O)C1(CO)c1ccccc1 | -22 | -3 | 3 | 7 | 104 | x | x | x
CC1(C(=O)NCc2cccs2)CCN1C(=O)Cc1cccc2ccccc12 (stereo not given) | x | x | 12 | x | x | x | x | x
O=C(c1ccccc1)N1CCC(c2nc(-c3ccc(S(=O)(=O)NCC4CCCO4)cc3)no2)CC1 (stereo not given) | 19 | 69* | 5 | 5 | 42 | 41 | 22* | 27*
O=C(NCc1ccccc1OC(F)(F)F)C1CCC(=O)N(CCCN2CCOCC2)C1 (stereo not given) | x | x | 6 | x | x | x | x | x
COc1ccc(C(=O)Nc2ccc(-c3ccc(C)o3)cc2)cc1S(=O)(=O)N1CCOCC1 | 0 | 70* | 37 | 21 | 45 | 71* | 28* | 1
COc1ccc(NC(=O)c2cc(-c3ccncc3)nc3ccc(Br)cc23)cc1OC | x | x | 54* | x | x | x | x | x
O=C(Cn1nnnc1CN1CCOCC1)N1CCC(c2cccc(Cl)c2)C1 (stereo not given) | x | x | -10 | x | x | x | x | x
CCCCn1c(N)c(N(Cc2ccccc2OC)C(=O)C(C)Oc2cccc(Cl)c2)c(=O)[nH]c1=O (stereo not given) | x | x | 2 | x | x | x | x | x
CCCCc1ccc(S(=O)(=O)NC(=O)C2(C)CCN2C(=O)c2cccc(F)c2)cc1 (stereo not given) | x | x | 1 | x | x | x | x | x
COc1ccc(CNc2cc(C)nc3ncnn23)c(OC)c1 | 13 | 67* | 10 | 4 | 45 | 52* | 17* | 17*
Cc1nn(C)c(C)c1NC(=O)CSc1nc(C2CC2)nc2c1cnn2-c1ccccc1 | 5 | 50* | 7 | 18 | 62 | 37 | 7 | -3
NC(=S)Cc1nc2n(n1)Cc1ccccc1-2 | -5 | 3 | 2 | 16 | 96 | x | x | x
CC(C)(C)OC(=O)C[C@H]1C/C=C\C[C@@H](CC(=O)NCCO)C(=O)NCCOC1=O | x | x | 12 | x | x | x | x | x
COc1ccc(NC(=O)Nc2ccc3[nH]ccc3c2)cc1 | x | x | 21 | x | x | x | x | x
COCC1CCN(C(=O)c2cc(COc3ccc4ncccc4c3)on2)CC1 | 30 | 55* | 21 | 5 | 55 | 53* | 22* | 23*
COc1ccc(-c2nc(-c3ccc(Br)o3)no2)cc1 | -21 | 49* | 41 | 29 | 65 | 8 | -19 | -132
COc1ccc(-c2cc(=O)c3c(O)c(OC)c(OC)c(OC)c3o2)cc1 | x | x | 1 | x | x | x | x | x
CC1(C)N=C(N)N=C(N)N1c1cccc(CN)c1 | x | x | -17 | -10 | x | x | x | x
O=C1C2C3c4ccccc4C(c4ccccc43)[C@@H]2c2nc3ccccc3n21 (stereo not given in full) | -2 | 48* | -1 | 15 | 61 | 57* | 8 | -1
CC1CCN(S(=O)(=O)c2ccc3c(c2)oc(=O)n3CC(=O)NCc2ccc3c(c2)OCO3)CC1 | 12 | 44* | 3 | -12 | 68 | 38 | 10 | 17*
O=C(Nc1ccc2ccccc2c1)c1ccccc1Cl | x | x | 39 | x | x | x | x | x
CC1(C(=O)NC2CCN(Cc3ccccc3)CC2)CCN1Cc1ccc2ccccc2c1 (stereo not given) | x | x | -3 | x | x | x | x | x
Cc1ccc2nc(NC(=O)CSCC(=O)OCC(=O)c3ccc(Br)cc3)sc2c1 | 36* | 87* | 23 | 26 | 33 | 67* | 23* | 33*
SMILES | STAT1 blocker | STAT3 inh-1 | TRAIL sens C8 | PPC-1+TRAIL kill | STAT3 activator | STAT3 inh-2 | NFkB inh 2 | STAT1 inh 2
Cc1noc(C)c1COc1ccccc1C(=O)NC(C)c1ccc(Cl)cc1 (stereo not given) | x | x | 0 | x | x | x | x | x
Cc1c(NC(=O)c2cc(-c3ccccc3)nc3ccccc23)c(=O)n(-c2ccccc2)n1C | x | x | -1 | x | x | x | x | x
CCN1CCN(Cc2ccc(NC(=O)c3cc(NC(=O)c4nccnc4N)cc(OC)c3)cc2C(F)(F)F)CC1 | x | x | 12 | 30 | x | x | x | x
O=C(Nc1cccc(Cl)c1)c1ccc(OC(=S)N2CCOCC2)cc1 | -33 | 57* | 36 | -2 | 54 | 33 | -27 | -93
C=C(C)Cn1c2ccc(NC(=S)NCc3ccccc3F)cc2c(=O)n1C | x | x | -9 | x | x | x | x | x
C[C@H](CO)N1C[C@H](C)[C@@H](CN(C)CC2CC2)Oc2c(NC(=O)Cc3ccccc3)cccc2C1=O | x | x | 8 | x | x | x | x | x
CCC(=O)N1CCc2cc(S(=O)(=O)Nc3ccc4c(c3)OCCO4)ccc21 | 21 | 47* | 30 | 18 | 64 | 35 | -2 | 12
COc1ccc(C(=O)c2c[nH]c3ccccc23)cc1 | -43 | -12 | 48* | 37 | 109 | x | x | x
O=C(c1cc(COc2ccc3ncccc3c2)on1)N1CCCCCC1 | 14 | 53* | 13 | 14 | 58 | 59* | 13* | 14
Cc1ccc(-n2c(C)nc3c(cnn3-c3ccc(F)cc3)c2=O)cc1 | 3 | 53* | 18 | 17 | 61 | 38 | 4 | 7
CCCCOC(=O)c1[nH]c2c(c1C)C(=O)CC(c1cc(OC)c(OC)c(OC)c1)C2 (stereo not given) | 23 | 53* | 27 | 22 | 57 | 63* | 23* | 24*
O=C(Nc1nc(-c2ccc3c(c2)OCCO3)cs1)c1ccc(S(=O)(=O)N2CCCCC2)cc1 | 8 | 45* | 21 | 2 | 67 | 62* | 18* | 0
COc1ccc(C(C)=O)c(Oc2cc(NN3CCCCC3)c([N+](=O)[O-])cc2[N+](=O)[O-])c1 | x | x | 10 | x | x | x | x | x
CCN(C(=O)c1ccc(C(C)(C)C)cc1)c1nnc(Cn2nnc3ccccc32)s1 | 22 | 86* | 34 | 10 | 27 | 85* | 31* | 15
CCOc1ccc(OCc2ccc(C(=O)OCc3ccccn3)o2)cc1 | 9 | 46* | -6 | 8 | 65 | 15 | -20 | -19

Bioassay records (PubChem BioAssay)
